According to the EternaBench riboswitch data:

System: MS2 coat protein
Assay: apparent Kd, MS2 coat protein; higher = weaker binding; RNA-MaP array; FMN 200 µM where present
In short: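 The apparent Kd is reported as the median of filtered per-cluster binding-curve fits. To get these curves, designs transcribed by stalled E. coli RNA polymerase on Illumina sequencing-chip clusters were titrated with SNAP-549-labelled MS2 coat protein from 0.7 or 1.5 nM, doubling to 3 µM. Titrations were run without and then with constant ligand in 100 mM Tris-HCl pH 7.5, 80 mM KCl, 4 mM MgCl2, BSA, DTT, yeast tRNA and Tween-20, and green signal was normalised to red-channel RNA signal and control-cluster median Fmax.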

[1] = designed as: OFF switch for flavin mononucleotide, no ligand
[2] = ligand present: flavin mononucleotide, designed as: OFF switch for flavin mononucleotide
[3] = designed as: ON switch for flavin mononucleotide, no ligand
[4] = ligand present: flavin mononucleotide, designed as: ON switch for flavin mononucleotide

| Sequence | apparent Kd [1] | apparent Kd [2] | apparent Kd [3] | apparent Kd [4] |
| --- | --- | --- | --- | --- |
| UCGGGCAACCGAAAUAGGACGGCUGAGGAUAUGACAUGAGGAUCACCCAUGUACAGGGCCACAGGUCAGAAGGCAGCCUUUUGG | 161 nM | 36.5 nM | – | – |
| UCGUGAAGGACAGGAUAUGGACAUGAGGAUCACCCAUGUACAUGGGAAUAUAUACUGAAUUUGUACUAGAAGGGUUACAUAAAC | 30.9 nM | 19.8 nM | – | – |
| UCGUGGUCAGGAUAUACAUGAGGAUCACCCAUGUAAAAGAGCAUUAAGGAGAGACUACGUAGAAGGGACAAAUU | 51.6 nM | 47.2 nM | – | – |
| UCGUUGUCAGGAUAUCGUGUAUACAACGUUAGUUCUAUGUGCGAGAAGGGACAUGAGGAUCACCCAUGUUACGU | 69.2 nM | 213 nM | – | – |
| UCGUUGUCAGGAUAUCGUUAAUUUAAUUGUUUGUAUUAGUUCGAGAAGGGACAUGAGGAUCACCCAUGUUUGUU | 57.2 nM | 154 nM | – | – |
| UCGUUUAUACAAGGAUAUCAAUUAUAGCUAAAUUCAACAUGAGGAUCACCCAUGUAACUAUGGAGUGAGAAGGUGUAAUGGCUU | – | – | 116 nM | 310 nM |
| UCUACGCGAAUCCAGAUGGAUAGCACAUGAGGAUCACCCAUGUAGGAUAUGCUACACAAAGUGUAGCAGAAGGACAAGCGUAGA | 28.3 nM | 32.3 nM | – | – |
| UCUAGACCGACAGGAUAUCAUGGCUGGAUAUAGUACAUGAGGAUCACCCAUGUCGGCUAGAGCGAUGAGAAGGGUCGGUUGCUC | – | – | 414 nM | 87.3 nM |
| UCUCGGUGUUCAGGAUAUGCAUCAAGGUUGUACGCAGAAGGGAACAUGAGGAUCACCCAUGUGUCCGAGCUGGGACGAGGGACG | 37.9 nM | 188 nM | – | – |
| UCUGCCGCCGUGAGGAUAUGCCCAAACAAAAGCGGGCAGAAGGCACAUGAGGAUCACCCAUGUCCCGCGGUUUU | 18.5 nM | 37 nM | – | – |
| UCUGGUCGAGGAUAUGCAAUCGUGCUUCGGCACGUAAGAUCACAUGAGGAUCACCCAUGUAGAAGGCGACCAGA | 22.3 nM | 78.3 nM | – | – |
| UCUUUGUUUGUGAGGAUAUCGAUAAAAUGGAUUGUCGAGAAGGCACAUGAGGAUCACCCAUGUGUGGGACAGCA | 22.3 nM | 74.9 nM | – | – |
| UCUUUGUUUGUGAGGAUAUCGGUGGGAUGGGUUGUCGAGAAGGCACAUGAGGAUCACCCAUGUGUGGGACAGCA | 15.3 nM | 15.2 nM | – | – |
| UGAAAUCAUGUAGGAUAUGCAUGGCGAAGCUACGCAGAAGGACAUGAGGAUCACCCAUGUUCUAGCUACCGAGUUCGGUGGCAA | 21.3 nM | 127 nM | – | – |
| UGACGGAGCAGAGGAUAUACAUGAGGAUCACCCAUGUAAAUGAAAGAUAGCAGCAAAGCUGCAAUGUAGAAGGCUGCUCCGUCA | 29.8 nM | 84.9 nM | – | – |
| UGAGCCUCGUGAGGAUAUACAUGAGGAUCACCCAUGUAAUAAAGUGAACGGAGGAAACUCCGAAUGUAGAAGGUACGAGGCUCA | 10.1 nM | 44.2 nM | – | – |
| UGAGCUUCAGGAUAUAUAUGGCGACCGUGAGGUCGAAGGUUACAUGAGGAUCACCCAUGUAGAAGGGAAGUUCU | 34.5 nM | 187 nM | – | – |
| UGAGUCUGCUGAGGAUAUUGCUCGUGCGUACAUGAGGAUCACCCAUGUGUCUUGAUCCUCUUCUGCAAGAAGGCAGCUCUCUCU | 775 nM | 444 nM | – | – |
| UGAGUGCGUGUUAGGAUAUGGUUUGGUGUUUCGGGCUAGAAGGGACAUGAGGAUCACCCAUGUAAUUGGCGGGU | 253 nM | 250 nM | – | – |
| UGAUAACAUGUAGGAUAUCCAGCAUUGACCAUCGGAGAAGGACAUGAGGAUCACCCAUGUACCGAUACAAUGGGAUAAGGGAAU | 16.1 nM | 18.6 nM | – | – |
| UGAUAACAUGUAGGAUAUGCAGCAUUGACCACUGCAGAAGGACAUGAGGAUCACCCAUGUACCGAUACUAUGGGAUCACGCAAU | 24.3 nM | 87.4 nM | – | – |
| UGAUAGAGCCUAGGAUAUUCGGAUCUACUACAAGGAGAAGGAGGUAGUCGGUGACGAACAUGAGGAUCACCCAUGUCGUCCUUC | 67.8 nM | 69.9 nM | – | – |
| UGAUAGGACAGAGGAUAUACAUGCUAGAGAUACUAGCUAAAUUUCCUCACAUGAGGAUCACCCAUGUAGAAGGCUGUCCUAUCU | 19.4 nM | 378 nM | – | – |
| UGAUAGGACAGAGGAUAUACGGAUAGGAUCUACUAUCAAACAGGUCCUACAUGAGGAUCACCCAUGUAGAAGGCUGUCCUAUCU | 22.9 nM | 111 nM | – | – |
| UGAUAGGACAGAGGAUAUACGGAUAGGAUCUACUAUCUUCCUCAAAUAACAUGAGGAUCACCCAUGUAGAAGGCUGUCCUAUCU | 126 nM | 887 nM | – | – |
| UGAUAGGACAGAGGAUAUACGGCUAGGAGAUACUAGCCACUAUUCCUCACAUGAGGAUCACCCAUGUAGAAGGCUGUCCUAUCU | 16.4 nM | 119 nM | – | – |
| UGAUAGGACAGAGGAUAUACGUGCUAGAGAUACUAGCAAAAUUAAAUAACAUGAGGAUCACCCAUGUAGAAGGCUGUCCUAUCU | 5.01 nM | 7.01 nM | – | – |
| UGAUAGGACAGAGGAUAUACGUGCUAGAGAUACUAGCAAAGUUUCCUCACAUGAGGAUCACCCAUGUAGAAGGCUGUCCUAUCU | 24.9 nM | 521 nM | – | – |

| Sequence | apparent Kd [1] | apparent Kd [2] | apparent Kd [3] | apparent Kd [4] |
| --- | --- | --- | --- | --- |
| UGAUCGAAAGAUCAUAGAUUCUGCUAGGAUAUGCAGAAGUUUCGAUUUACAUGAGGAUCACCCAUGUAGAAGGAGUAGAGUCUA | 6.12 nM | 6.54 nM | – | – |
| UGAUCGAGAGAUCUUAGAUUCUGGUAGGAUAUACAUUAUGUAAAAUUUACAUGAGGAUCACCCAUGUAGAAGGACUAGAGUCUA | 6.19 nM | 14.8 nM | – | – |
| UGAUCGAGAGAUCUUAGAUUCUGGUAGGAUAUACAUUUAAAACGCUUUACAUGAGGAUCACCCAUGUAGAAGGACUAGAGUCUA | 6.68 nM | 7.5 nM | – | – |
| UGAUCUAUGUAGAAGGCCCAUAUCUAUAUUUAGGGAGGAUAUACAUGAGGAUCACCCAUGUGUAGAGCUGGUGGACUGGUCAGC | 92.8 nM | 234 nM | – | – |
| UGAUCUUACAUGAGGAUCACCCAUGUAGACCAGUAACUAACCAGAAGGCACGUAGAGUAAAACAGUGAGGAUAUGGAUGACAUA | – | – | 6.66 nM | 5.5 nM |
| UGAUCUUGAGUCAGGAUAUGCUGGUUUUUUUUUUAGCAGAAGGGACAUGAGGAUCACCCAUGUUCUCACUUUUU | 16.1 nM | 20.2 nM | – | – |
| UGCAUGGUAGGAUAUACGGAGCAUUAGGGUUUGUUGUGUGGACAUGAGGAUCACCCAUGUAGAAGGGCCGUGCU | 42.8 nM | 65.2 nM | – | – |
| UGCAUGUAGGAGAAGGAGGACUUCAUGAGGAUCACCCAUGUGUUAGGACUUAGGAUAUUUGACGACAUGAGGAUCACCCAUGUG | – | – | 80.1 nM | 71.9 nM |
| UGCAUGUGAGGAUAUGUGUACUGUCUUUUGUUUAGAUGUACACAGAAGGCACAUGAGGAUCACCCAUGUAGUAC | 126 nM | 27.8 nM | – | – |
| UGCAUGUUAGGAUAUGUUGUUGCGGGCGUACGCUCUCGACCACAGAAGGAACAUGAGGAUCACCCAUGUACCUC | 20.3 nM | 88.8 nM | – | – |
| UGCCUACAUGAGGAUCACCCAUGUGAGGAUAUCCUGCGAGGAUCAAAAGAUCCUCGUGGGAGAAGGCGCUUGGA | 18.9 nM | 32.3 nM | – | – |
| UGCGGUAGAGGAUAUACGUAGAAGUAGAUUCAUGUAAAACUACAUGAGGAUCACCCAUGUAGAAGGCUAUCGCU | 22.9 nM | 230 nM | – | – |
| UGCGUGUUAGGAUAUCCGCCAAAGACCGACGGUGGAACGCAGGAGAAGGAACAUGAGGAUCACCCAUGUGGGAA | 88.1 nM | 34.3 nM | – | – |
| UGCGUGUUAGGAUAUGCCAGCGCUACCUAAGGUAGGCUGUGGUAGAAGGAACAUGAGGAUCACCCAUGUAGGAG | 111 nM | 483 nM | – | – |
| UGCUACCUAGGAUAUACAUGAGGAUCACCCAUGUGAUUCGGUGGCGCGAUCCUUGAAAGUAGAAGGAGGAGCAA | 38.4 nM | 27.4 nM | – | – |
| UGCUAGGACCUAGGAUAUCCUGGGUUGGUGGUGCUUGAUGACCGGACAUGAGGAUCACCCAUGUAGGAGAAGGAGGUUGUUAAG | 61.2 nM | 100 nM | – | – |
| UGCUAGGAUGGGUCUAAUGGACCUCAGGAUAUGCUUGUACAUGAGGAUCACCCAUGUAACAUUGUGCAGAAGGGAGGAUCCACG | – | – | 8.45 nM | 4.93 nM |
| UGCUGGUGACAGCAUCCAUCAAAACAUGAGGAUCACCCAUGUAGAAGGCUGUACGGUUACCGUACAGAGGAUAUACAAUGAUGU | 13.2 nM | 23.6 nM | – | – |
| UGCUUCGUGUAAGGAUAUGCAGCCGUUUCGGCUGCAGAAGGUACUAUAAUACAUGAGGAUCACCCAUGUCUCUCGCUUUGCGGG | – | – | 63.6 nM | 29.4 nM |
| UGGACCGAGCUGUCGGUUGACUCUUAGGAUAUGACAUGAGGAUCACCCAUGUGGGAUCUAAAUUGUCAGAAGGAGGGUUCUGGG | 283 nM | 51.4 nM | – | – |
| UGGAUAGGAAAAUUUGUCCAUUGUACAGAAGGCCAACAUGAGGAUCACCCAUGUAAGAAAAGGAUGGAGGAUAUGUAUAGGGCC | – | – | 64.5 nM | 20.9 nM |
| UGGAUCAUCGGAGGAUAUCAUGUAGAUACAUGAGGAUCACCCAUGUCGUACGAGAGUACGGAGAUUGAGAAGGCCGAUGAUCCU | – | – | 31.6 nM | 14.8 nM |
| UGGAUCAUCGGAGGAUAUCAUGUGUAAACAUGAGGAUCACCCAUGUCGUACGAGAGUACGGAGAUUGAGAAGGCCGAUGAUCCU | – | – | 85.4 nM | 16.4 nM |
| UGGCUACAUGAGGAUCACCCAUGUCAGGAUAUGCCGUCGGAUUGCCUUCGUCGUUCGGGUAGAAGGGACUGCGG | 24.6 nM | 24.1 nM | – | – |
| UGGCUACAUGAGGAUCACCCAUGUCAGGAUAUGCCGUUGAAUUGACAUCAACGUACGGGUAGAAGGGACUGCGU | 39.5 nM | 38.8 nM | – | – |
| UGGGUAAAUGUAGGAUAUCCAUAAUAAUAAUAAGGAGAAGGACAUGAGGAUCACCCAUGUACAGGGAAUUACCCAUUUCCUCUC | 1340 nM | 1170 nM | – | – |
| UGGUACAUCAUAGGAUAUCGUGUGUAAACAUGAGGAUCACCCAUGUCAUACGAGAGUAUGUCGAUCGAGAAGGGUGAUGUACCU | – | – | 75.2 nM | 25.8 nM |
